# How the values were obtained:
# Peregrin = target: T1, Peregrin (Homo sapiens, UniProt P55201); experiment: Binding affinity to human BRPF1 by isothermal titration calorimetry
# T1 sequence (P55201 whole entry): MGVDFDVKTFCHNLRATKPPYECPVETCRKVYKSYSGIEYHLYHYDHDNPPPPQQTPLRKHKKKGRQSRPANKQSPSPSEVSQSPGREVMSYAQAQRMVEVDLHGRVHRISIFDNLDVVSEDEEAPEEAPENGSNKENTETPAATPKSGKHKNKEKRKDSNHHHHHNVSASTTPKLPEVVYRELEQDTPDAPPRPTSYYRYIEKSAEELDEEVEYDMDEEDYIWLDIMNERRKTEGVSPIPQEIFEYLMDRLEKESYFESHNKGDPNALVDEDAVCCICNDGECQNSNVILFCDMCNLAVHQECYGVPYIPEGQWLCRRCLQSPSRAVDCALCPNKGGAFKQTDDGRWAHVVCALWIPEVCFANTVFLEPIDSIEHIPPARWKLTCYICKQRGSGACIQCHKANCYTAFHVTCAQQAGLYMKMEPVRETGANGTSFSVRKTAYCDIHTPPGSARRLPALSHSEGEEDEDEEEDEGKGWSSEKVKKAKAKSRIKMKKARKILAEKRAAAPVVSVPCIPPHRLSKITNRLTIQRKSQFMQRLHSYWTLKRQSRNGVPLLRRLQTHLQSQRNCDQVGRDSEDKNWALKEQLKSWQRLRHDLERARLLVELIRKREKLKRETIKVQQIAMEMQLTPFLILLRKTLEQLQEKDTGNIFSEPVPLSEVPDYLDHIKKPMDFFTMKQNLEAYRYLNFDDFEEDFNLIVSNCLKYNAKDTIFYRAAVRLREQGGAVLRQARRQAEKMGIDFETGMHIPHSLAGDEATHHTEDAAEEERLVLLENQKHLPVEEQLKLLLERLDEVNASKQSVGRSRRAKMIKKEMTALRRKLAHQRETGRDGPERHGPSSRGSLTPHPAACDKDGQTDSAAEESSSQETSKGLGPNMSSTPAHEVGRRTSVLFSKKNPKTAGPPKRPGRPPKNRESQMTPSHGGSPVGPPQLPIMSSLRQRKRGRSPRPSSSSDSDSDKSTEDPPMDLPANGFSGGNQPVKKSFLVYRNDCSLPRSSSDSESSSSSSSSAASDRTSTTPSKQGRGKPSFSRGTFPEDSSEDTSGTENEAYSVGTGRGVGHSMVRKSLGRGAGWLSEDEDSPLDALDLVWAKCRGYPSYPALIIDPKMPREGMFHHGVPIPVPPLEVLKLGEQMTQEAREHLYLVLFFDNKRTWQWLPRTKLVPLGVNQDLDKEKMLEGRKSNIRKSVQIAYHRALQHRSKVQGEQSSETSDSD
# Procedure, shortened: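 Titration of compound into BRPF1 bromodomain; binding heats recorded per injection, normalized enthalpies fitted by nonlinear least squares to a single-binding-site model to give KD, ΔH and TΔS.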
# [1] = Growth inhibition of human OCUM1 cells after 72 hrs; type: functional; details: OCUM1, 72 h
# HuP-T4 = experiment: Growth inhibition of human HUPT4 cells after 72 hrs; type: functional; details: HuP-T4, 72 h
# [2] = Growth inhibition of human C99 cells after 72 hrs; type: functional; details: C99, 72 h
# KG-1 = experiment: Growth inhibition of human KG1 cells after 72 hrs; type: functional; details: KG-1, 72 h
# NCI-H1437 = experiment: Growth inhibition of human NCI-H1437 cells after 72 hrs; type: functional; details: NCI-H1437, 72 h
# [3] = Clearance in CD-1 mouse blood at 1 mg/kg, iv administered as bolus; type: ADME, organism-based; details: whole blood
# Procedure, shortened: (§1)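 Female CD-1 mice (n = 3), single dosing: intravenous 1.0 mg/kg, or oral 3.0 mg/kg given as a suspension. Blood levels were followed over time to derive clearance, volume of distribution, elimination half-life, Cmax, Tmax, AUC0−∞, oral bioavailability and fraction absorbed.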
# [4] = Volume of distribution in CD-1 mouse blood at 1 mg/kg, iv administered as bolus; type: ADME, organism-based; details: whole blood; procedure, shortened: as §1
# [5] = AUC (0 to infinity) in CD-1 mouse blood at 3 mg/kg, po; type: ADME, organism-based; set-up: dose 3 mg/kg, time infinity, route oral; details: whole blood; procedure, shortened: as §1
# [6] = target: Bromodomain adjacent to zinc finger domain protein 2A (Homo sapiens, UniProt Q9UIF9); experiment: Inhibition of human BAZ2A expressed in Escherichia coli BL21 after 1 hr by BROMOscan assay
# [7] = target: Chromatin remodeling regulator CECR2 (Homo sapiens, UniProt Q9BXF3); experiment: Inhibition of human His tagged CECR2 incubated for 30 mins followed by addition of biotinylated peptide and further incubation for 30 mins measured by AlphaScreen assay
# Chromatin remodeling regulator CECR2, sequence (Q9BXF3 whole entry): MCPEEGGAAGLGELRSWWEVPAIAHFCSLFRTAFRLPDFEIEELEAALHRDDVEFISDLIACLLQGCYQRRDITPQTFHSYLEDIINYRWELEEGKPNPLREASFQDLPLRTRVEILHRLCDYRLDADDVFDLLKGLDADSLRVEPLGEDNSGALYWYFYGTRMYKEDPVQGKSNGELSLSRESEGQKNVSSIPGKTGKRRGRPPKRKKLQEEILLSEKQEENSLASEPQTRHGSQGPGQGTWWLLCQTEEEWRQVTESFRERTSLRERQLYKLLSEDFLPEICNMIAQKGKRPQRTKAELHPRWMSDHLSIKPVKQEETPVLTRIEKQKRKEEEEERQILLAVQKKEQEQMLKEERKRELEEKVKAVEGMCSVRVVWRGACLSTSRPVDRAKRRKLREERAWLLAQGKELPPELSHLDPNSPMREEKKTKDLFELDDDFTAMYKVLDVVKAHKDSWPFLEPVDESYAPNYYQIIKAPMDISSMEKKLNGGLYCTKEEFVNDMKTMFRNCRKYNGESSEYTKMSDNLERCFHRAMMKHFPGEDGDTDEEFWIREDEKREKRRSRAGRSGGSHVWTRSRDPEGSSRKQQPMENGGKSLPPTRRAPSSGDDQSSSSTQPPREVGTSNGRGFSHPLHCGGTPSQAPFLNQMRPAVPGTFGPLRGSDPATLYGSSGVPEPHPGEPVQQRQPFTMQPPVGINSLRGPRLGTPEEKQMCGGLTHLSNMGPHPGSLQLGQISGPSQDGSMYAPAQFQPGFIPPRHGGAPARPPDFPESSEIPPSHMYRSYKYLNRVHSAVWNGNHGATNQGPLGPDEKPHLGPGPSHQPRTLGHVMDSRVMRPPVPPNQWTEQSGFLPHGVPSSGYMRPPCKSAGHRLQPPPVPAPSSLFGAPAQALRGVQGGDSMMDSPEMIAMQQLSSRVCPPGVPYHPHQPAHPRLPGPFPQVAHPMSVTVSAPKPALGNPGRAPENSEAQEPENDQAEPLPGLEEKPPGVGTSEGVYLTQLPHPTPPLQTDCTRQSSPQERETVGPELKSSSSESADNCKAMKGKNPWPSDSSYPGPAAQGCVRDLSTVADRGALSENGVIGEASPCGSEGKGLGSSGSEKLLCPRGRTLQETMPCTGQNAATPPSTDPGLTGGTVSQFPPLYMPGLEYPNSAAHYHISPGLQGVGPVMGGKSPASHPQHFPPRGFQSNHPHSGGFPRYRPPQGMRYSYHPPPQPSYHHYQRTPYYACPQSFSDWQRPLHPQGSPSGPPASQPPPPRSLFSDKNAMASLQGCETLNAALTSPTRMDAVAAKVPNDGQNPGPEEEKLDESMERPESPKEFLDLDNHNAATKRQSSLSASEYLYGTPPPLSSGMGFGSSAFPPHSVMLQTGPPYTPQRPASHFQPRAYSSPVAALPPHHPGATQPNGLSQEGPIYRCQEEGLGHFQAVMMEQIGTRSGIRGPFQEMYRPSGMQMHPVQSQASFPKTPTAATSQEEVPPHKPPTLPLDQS
# Bromodomain adjacent to zinc finger domain protein 2A, sequence (Q9UIF9 whole entry, the tested form may be a part): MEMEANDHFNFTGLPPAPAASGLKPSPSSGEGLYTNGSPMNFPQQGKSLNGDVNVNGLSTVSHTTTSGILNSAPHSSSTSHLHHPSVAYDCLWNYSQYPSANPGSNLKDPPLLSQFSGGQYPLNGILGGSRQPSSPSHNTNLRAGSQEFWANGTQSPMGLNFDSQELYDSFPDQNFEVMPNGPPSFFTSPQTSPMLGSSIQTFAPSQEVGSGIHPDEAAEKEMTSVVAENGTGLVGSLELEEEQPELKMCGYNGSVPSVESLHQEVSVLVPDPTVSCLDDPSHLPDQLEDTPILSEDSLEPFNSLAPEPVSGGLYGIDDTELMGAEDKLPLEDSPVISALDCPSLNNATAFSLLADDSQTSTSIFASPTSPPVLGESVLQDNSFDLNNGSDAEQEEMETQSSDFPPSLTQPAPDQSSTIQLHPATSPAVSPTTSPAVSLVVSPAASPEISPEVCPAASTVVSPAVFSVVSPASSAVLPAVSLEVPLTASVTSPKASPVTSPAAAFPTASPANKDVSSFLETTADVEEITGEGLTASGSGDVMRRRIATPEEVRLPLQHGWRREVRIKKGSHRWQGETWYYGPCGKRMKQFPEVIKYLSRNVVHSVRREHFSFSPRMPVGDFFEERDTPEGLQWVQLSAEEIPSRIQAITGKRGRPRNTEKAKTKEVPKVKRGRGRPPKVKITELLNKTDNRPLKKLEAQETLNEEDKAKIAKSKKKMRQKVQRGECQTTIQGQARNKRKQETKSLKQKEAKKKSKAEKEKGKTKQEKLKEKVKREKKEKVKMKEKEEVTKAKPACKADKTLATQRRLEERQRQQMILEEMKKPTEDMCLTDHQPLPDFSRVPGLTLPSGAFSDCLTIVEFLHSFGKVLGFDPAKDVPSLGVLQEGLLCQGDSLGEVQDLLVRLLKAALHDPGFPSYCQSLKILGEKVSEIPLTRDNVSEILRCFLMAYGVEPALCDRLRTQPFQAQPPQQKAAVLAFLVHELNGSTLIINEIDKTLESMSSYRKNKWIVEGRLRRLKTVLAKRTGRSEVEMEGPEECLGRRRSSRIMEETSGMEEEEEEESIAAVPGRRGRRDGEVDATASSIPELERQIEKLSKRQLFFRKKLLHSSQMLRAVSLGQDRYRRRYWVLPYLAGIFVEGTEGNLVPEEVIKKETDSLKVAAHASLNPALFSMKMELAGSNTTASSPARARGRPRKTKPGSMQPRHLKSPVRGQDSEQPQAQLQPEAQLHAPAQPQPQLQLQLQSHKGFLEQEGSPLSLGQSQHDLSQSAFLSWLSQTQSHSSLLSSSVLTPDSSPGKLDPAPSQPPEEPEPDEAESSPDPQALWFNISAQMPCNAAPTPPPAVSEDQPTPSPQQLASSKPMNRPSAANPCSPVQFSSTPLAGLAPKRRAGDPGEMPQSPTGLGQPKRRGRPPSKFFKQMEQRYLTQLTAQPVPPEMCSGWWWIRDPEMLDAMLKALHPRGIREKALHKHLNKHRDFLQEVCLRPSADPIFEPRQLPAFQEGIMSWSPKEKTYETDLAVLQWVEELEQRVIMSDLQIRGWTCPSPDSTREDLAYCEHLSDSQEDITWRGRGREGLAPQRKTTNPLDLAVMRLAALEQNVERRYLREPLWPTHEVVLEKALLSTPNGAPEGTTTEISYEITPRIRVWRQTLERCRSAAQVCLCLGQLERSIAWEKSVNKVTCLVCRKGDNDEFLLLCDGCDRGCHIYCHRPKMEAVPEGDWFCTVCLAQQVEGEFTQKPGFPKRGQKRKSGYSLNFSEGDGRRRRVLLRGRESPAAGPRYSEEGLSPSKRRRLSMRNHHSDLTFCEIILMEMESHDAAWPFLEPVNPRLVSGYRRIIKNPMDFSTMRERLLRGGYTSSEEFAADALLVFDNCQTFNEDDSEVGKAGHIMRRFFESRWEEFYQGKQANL
Compound,Kd (Peregrin),GI50 [1],GI50 (HuP-T4),GI50 [2],GI50 (KG-1),GI50 (NCI-H1437),clearance [3],Vd [4],AUC(0-inf) [5],IC50 [6],IC50 [7]
Cc1cc2cc(NS(=O)(=O)c3ccc(C#N)cc3)ccc2n(C)c1=O,0.04 µM,1 to 10 µM,1 to 10 µM,1 to 10 µM,7 µM,1 to 10 µM,4 mL/min/kg,0.7 L/kg,5700 ng·h/mL,–,–
CCc1cc2cc(NS(=O)(=O)c3ccc(C#N)cc3)ccc2n(CC)c1=O,–,–,–,–,–,–,–,–,–,> 100 µM,> 20 µM

# Source: ChEMBL document CHEMBL4052588, “Design of a Biased Potent Small Molecule Inhibitor of the Bromodomain and PHD Finger-Containing (BRPF) Proteins Suitable for Cellular and in Vivo Studies” (J Med Chem, 2017)
